Laboratory results reported in ChEMBL document CHEMBL1149127, “Synthesis and antitubulin activity of N1- and N4-substituted 3,5-dinitro sulfanilamides against African trypanosomes and Leishmania” (J Med Chem, 2004).

Columns and labels:
Leishmania donovani [1] = assay: Inhibitory concentration against Leishmania donovani axenic amastigotes was determined in vitro; format: functional, organism-based
Trypanosoma brucei = assay: microbe, parasite or virus in culture; format: functional, organism-based
J774 = assay: In vitro cytotoxicity against mouse J774 macrophages.; format: functional, cell-based
Mus musculus [2] = assay: Tested against Trypanosoma brucei strain ST1B 795 in mice as cured to tested at 20 mg/kg/day administered intraperitoneally; 0/4; format: functional; conditions: route intraperitoneal
Mus musculus [3] = assay: Average survival time for mice infected with Trypanosoma brucei ST1B 795 when treated with 20 mg/kg administered intraperitoneally; format: functional; conditions: route intraperitoneal
How it was run: (§1)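 Female NMRI mice (20-25 g) were infected ip with 10⁴ T. b. brucei STIB 795 bloodstream forms and randomly assigned to groups of four. Starting 4 days after infection, 20 mg/kg was given ip for 4 consecutive days. Vehicle was DMSO diluted with water, with final DMSO below 10%. Day of death was recorded for each mouse.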

[4] = Tested for toxicity against mice by intraperitoneal administration; No signs of toxicity; conditions: mouse, in vivo, ip
[5] = Inhibition of Leishmanial tubulin assembly; design: species or system Leishmania donovani
How it was run: (§2)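 Leishmanial tubulin turbidity assay. Compounds added in 50% DMSO. Assembly started on ice by adding cold GTP in 25% DMSO. Turbidity followed at 351 nm while warming to 30 °C. Single-concentration tests run at 10 µM.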

Leishmania donovani [6] = assay: Inhibition percentage of Leishmanial tubulin assembly at a concentration of 10 uM.; how it was run: as §2
Tubulin (Sus scrofa) = Tubulin (Sus scrofa) (UniProt P02554+P02550); assay: Inhibition of porcine brain tubulin assembly at 40 uM
How it was run: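 Porcine brain tubulin purified by DEAE-Sepharose and a warm assembly cycle. Compound at 40 µM added in 100% DMSO. Assembly started on ice with cold GTP in water. Turbidity read at 351 nm while warming to 37 °C. Percent inhibition determined.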

PC-3 = assay: In vitro cytotoxicity against mouse PC3 prostate cancer cell line.; format: functional, cell-based; conditions: Homo sapiens
[7] = test system: Tubulin (Leishmania donovani); assay: Inhibition percentage of Leishmanial tubulin assembly at a concentration of 10 uM
Mus musculus [8] = assay: Average survival time for mice infected with Trypanosoma brucei ST1B 795 when treated with 20 mg/kg administered i.p.; format: functional; conditions: route intraperitoneal; how it was run: as §1

Chain of Tubulin (Sus scrofa) (P02550 whole entry, looked up): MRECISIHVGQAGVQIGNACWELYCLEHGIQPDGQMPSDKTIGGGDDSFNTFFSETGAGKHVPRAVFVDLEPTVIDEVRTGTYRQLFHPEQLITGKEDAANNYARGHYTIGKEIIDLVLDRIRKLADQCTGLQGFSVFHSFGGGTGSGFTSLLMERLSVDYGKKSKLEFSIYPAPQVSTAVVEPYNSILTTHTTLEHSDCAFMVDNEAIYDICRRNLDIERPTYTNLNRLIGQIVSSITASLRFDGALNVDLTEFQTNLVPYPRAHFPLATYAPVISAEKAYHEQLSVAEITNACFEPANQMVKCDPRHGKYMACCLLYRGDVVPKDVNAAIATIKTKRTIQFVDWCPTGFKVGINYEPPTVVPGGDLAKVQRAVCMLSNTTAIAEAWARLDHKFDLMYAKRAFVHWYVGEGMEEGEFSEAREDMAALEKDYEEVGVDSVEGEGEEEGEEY
Chain of Tubulin (Sus scrofa) (P02554 whole entry, looked up): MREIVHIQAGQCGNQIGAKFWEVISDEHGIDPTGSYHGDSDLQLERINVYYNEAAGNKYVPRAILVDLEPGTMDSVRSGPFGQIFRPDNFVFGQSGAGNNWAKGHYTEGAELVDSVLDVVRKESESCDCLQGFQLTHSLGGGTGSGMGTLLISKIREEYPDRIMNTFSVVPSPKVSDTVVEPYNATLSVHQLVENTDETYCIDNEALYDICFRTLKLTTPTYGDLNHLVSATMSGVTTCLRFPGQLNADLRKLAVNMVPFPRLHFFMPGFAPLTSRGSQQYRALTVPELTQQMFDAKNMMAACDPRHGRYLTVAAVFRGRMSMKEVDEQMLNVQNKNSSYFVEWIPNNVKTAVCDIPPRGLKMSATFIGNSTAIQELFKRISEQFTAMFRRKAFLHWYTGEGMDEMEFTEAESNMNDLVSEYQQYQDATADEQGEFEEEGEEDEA

SMILES	IC50 (Leishmania donovani [1]) [µM]	IC50 (Trypanosoma brucei) [µM]	IC50 (J774) [µM]	inhibition (Leishmania donovani [6]) [%]	inhibition (Tubulin (Sus scrofa)) [%]	IC50 (PC-3) [µM]	also measured
CCCCCNS(=O)(=O)c1cc([N+](=O)[O-])c(N(CCC)CCC)c([N+](=O)[O-])c1	43	17					
CCCN(CCC)c1c([N+](=O)[O-])cc(S(=O)(=O)N(CCC)CCC)cc1[N+](=O)[O-]	55	17					
Cc1ccc(C(=O)Nc2ccc(S(=O)(=O)O)c3cc(S(=O)(=O)O)cc(S(=O)(=O)O)c23)cc1NC(=O)c1cccc(NC(=O)Nc2cccc(C(=O)Nc3cc(C(=O)Nc4ccc(S(=O)(=O)O)c5cc(S(=O)(=O)O)cc(S(=O)(=O)O)c45)ccc3C)c2)c1 [SURAMIN]		0.21					
CCCCN(CCCC)c1c([N+](=O)[O-])cc(S(=O)(=O)Nc2ccccc2)cc1[N+](=O)[O-]	2.6	0.12	12	104	< 20	13	Activity (Mus musculus [2]): 0; Survival (Mus musculus [3]): 8 days; Dose [4]: 20 mg/kg; IC50 [5]: 6.9 µM
CCCN(CCC)c1c([N+](=O)[O-])cc(S(=O)(=O)Nc2ccc(C)cc2)cc1[N+](=O)[O-]	32	13	11	< 20	< 20	21	
CCCN(CCC)c1c([N+](=O)[O-])cc(S(=O)(=O)NC2CCCC2)cc1[N+](=O)[O-]	50	11					Activity (Mus musculus [2]): 0; Dose [4]: No signs of toxicity; inhibition [7]: < 20%
CCCN(CCC)c1c([N+](=O)[O-])cc(S(=O)(=O)Nc2cccc(C)c2)cc1[N+](=O)[O-]	23	1.9	16	< 20	< 20	25	
CCCN(CCC)c1c([N+](=O)[O-])cc(S(=O)(=O)N(CC)CC)cc1[N+](=O)[O-]	27	8.3					
CCCN(CCC)c1c([N+](=O)[O-])cc(S(=O)(=O)Nc2cccc(Cl)c2)cc1[N+](=O)[O-]	5.5	2.1	8.7	57	< 20	18	
CCCCNS(=O)(=O)c1cc([N+](=O)[O-])c(N(CCC)CCC)c([N+](=O)[O-])c1	50	12			< 20		
CCCN(CCC)c1c([N+](=O)[O-])cc(S(=O)(=O)NC2CC2)cc1[N+](=O)[O-]	43	3.4					
CCCN(CCC)c1c([N+](=O)[O-])cc(S(=O)(=O)NC(C)C)cc1[N+](=O)[O-]	> 100	4.1					
COc1cc2cc(c1Cl)N(C)C(=O)C[C@H](OC(=O)C(C)C)[C@]1(C)O[C@@H]1[C@H](C)[C@@H]1C[C@@](O)(NC(=O)O1)[C@H](OC)/C=C/C=C(\C)C2 [ANSAMITOCIN P3]			0.00047			6e-05	
CCCN(CCC)c1c([N+](=O)[O-])cc(S(=O)(=O)N(C)C)cc1[N+](=O)[O-]	> 100	5.8					
CCCN(CCC)c1c([N+](=O)[O-])cc(S(=O)(=O)Nc2cc(Cl)cc(Cl)c2)cc1[N+](=O)[O-]	3.7	8	5.1	102	< 20	11	IC50 [5]: 5.8 µM
CCCN(CCC)c1c([N+](=O)[O-])cc(S(=O)(=O)Nc2ccc(Cl)c(Cl)c2)cc1[N+](=O)[O-]	5	7.9	7.2	< 20	< 20	15	
CCCN(CCC)c1c([N+](=O)[O-])cc(S(=O)(=O)Nc2ccc(Cl)cc2)cc1[N+](=O)[O-]	13	13	10	< 20	< 20	16	

SMILES	IC50 (Leishmania donovani [1]) [µM]	IC50 (Trypanosoma brucei) [µM]	IC50 (J774) [µM]	inhibition (Leishmania donovani [6]) [%]	inhibition (Tubulin (Sus scrofa)) [%]	IC50 (PC-3) [µM]	also measured
CCCN(CCC)c1c([N+](=O)[O-])cc(S(=O)(=O)Nc2ccccn2)cc1[N+](=O)[O-]	60	9.2	45				
CCCN(CCC)c1c([N+](=O)[O-])cc(S(N)(=O)=O)cc1[N+](=O)[O-] [ORYZALIN]	65	12	44			56	
CCCCCCNS(=O)(=O)c1cc([N+](=O)[O-])c(N(CCC)CCC)c([N+](=O)[O-])c1	26	15					
CCCNS(=O)(=O)c1cc([N+](=O)[O-])c(N(CCC)CCC)c([N+](=O)[O-])c1	54	8.9		< 20			
CCCN(CCC)c1c([N+](=O)[O-])cc(S(=O)(=O)N(C)c2ccccc2)cc1[N+](=O)[O-]	21	1	11	< 20		> 100	
CCCN(CCC)c1c([N+](=O)[O-])cc(S(=O)(=O)N2CCCC2)cc1[N+](=O)[O-]	47	6.5					
N=C(N)c1ccc(OCCCCCOc2ccc(C(=N)N)cc2)cc1 [PENTAMIDINE]		0.013					
CCCN(CCC)c1c([N+](=O)[O-])cc(S(=O)(=O)N2CCOCC2)cc1[N+](=O)[O-]	> 100	> 100					
CCCN(CCC)c1c([N+](=O)[O-])cc(S(=O)(=O)Nc2ccccc2)cc1[N+](=O)[O-]	5	0.41	28	89	14	31	Activity (Mus musculus [2]): 0; Survival (Mus musculus [8]): 8 days; Dose [4]: 20 mg/kg; IC50 [5]: 6.7 µM
CCN(CC)c1c([N+](=O)[O-])cc(S(=O)(=O)Nc2ccccc2)cc1[N+](=O)[O-]	11	2.8	48	< 20	< 20	56	
CCCN(CCC)c1c([N+](=O)[O-])cc(S(=O)(=O)NCC)cc1[N+](=O)[O-]	> 100	5.4					
CCCCN(CCCC)S(=O)(=O)c1cc([N+](=O)[O-])c(N(CCC)CCC)c([N+](=O)[O-])c1	48	38					
CCCN(CCC)c1c([N+](=O)[O-])cc(S(=O)(=O)Nc2cccc(OC)c2)cc1[N+](=O)[O-]	8.1	1.3	25	39	< 20	36	
CCCCCCN(CCCCCC)S(=O)(=O)c1cc([N+](=O)[O-])c(N(CCC)CCC)c([N+](=O)[O-])c1	> 100	> 50					
CCCN(CCC)c1c([N+](=O)[O-])cc(S(=O)(=O)N(c2ccccc2)c2ccccc2)cc1[N+](=O)[O-]	> 100	7	> 100			> 100	
CCCN(CCC)c1c([N+](=O)[O-])cc(S(=O)(=O)Nc2ccc(OC)cc2)cc1[N+](=O)[O-]	32	19	15	< 20	< 20	31	Activity (Mus musculus [2]): 0; Dose [4]: No signs of toxicity
CCCN(CCC)c1c([N+](=O)[O-])cc(S(=O)(=O)NC)cc1[N+](=O)[O-]	> 100	5.3		< 20	< 20		
